“Also recorded” adds a separate entry of the source. Non-standard residues stand in square brackets, D forms with d. No end group written: not given here. Hyp = O=C(O)[C@@H]1C[C@@H](O)CN1

Data set [1] concerns 3T3 cells. Type of data set: cell-based, mouse.
The test system of data set [2] is 3T3 cells. Description: Cytotoxicity assay. Particulars: CCK-8, up to 1 mg/ml, Fig. 4D. The class given is cell-based, mouse. Put shortly:
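Mouse fibroblast BALB 3T3 cells were exposed to a recombinant collagen III tandem-repeat protein or collagen-derived peptides at concentrations up to 1000 μg/ml. Viability was read with CCK-8 following the manufacturer's manual. CC50 was the intended read-out.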

The data set “crystal structure” deals with the molecule itself. The data set can be described thus: crystal structure.

Turning to “C1P: native hCOL3A1 peptide, Gly483-Pro512 (GERGAPGFRGPAGPNGIPGEKGPAGERGAP)”, in the data set on 3T3 cells [1], the “cell adhesion activity (relative cell adhesion rate)” value was “the most potent cell adhesion activity; also recorded: much stronger cell adhesion activity than that of Type I collagen”. As to “bovine serum albumin [BSA, reference compound]”, the “cell adhesion activity (relative cell adhesion rate)” value with 3T3 cells [1] is “no significant adhesion activity”.

B1: T16: recombinant 480aa protein, 16 tandem repeats of the triple-helix fragment of hCOL3A1, Gly483-Pro512 (C1P) (protein)
chain: GERGAPGFRGPAGPNGIPGEKGPAGERGAPGERGAPGFRGPAGPNGIPGEKGPAGERGAPGERGAPGFRGPAGPNGIPGEKGPAGERGAPGERGAPGFRGPAGPNGIPGEKGPAGERGAPGERGAPGFRGPAGPNGIPGEKGPAGERGAPGERGAPGFRGPAGPNGIPGEKGPAGERGAPGERGAPGFRGPAGPNGIPGEKGPAGERGAPGERGAPGFRGPAGPNGIPGEKGPAGERGAPGERGAPGFRGPAGPNGIPGEKGPAGERGAPGERGAPGFRGPAGPNGIPGEKGPAGERGAPGERGAPGFRGPAGPNGIPGEKGPAGERGAPGERGAPGFRGPAGPNGIPGEKGPAGERGAPGERGAPGFRGPAGPNGIPGEKGPAGERGAPGERGAPGFRGPAGPNGIPGEKGPAGERGAPGERGAPGFRGPAGPNGIPGEKGPAGERGAPGERGAPGFRGPAGPNGIPGEKGPAGERGAP
modifications: left off: thioredoxin, end not stated, state not stated
Regarding B1, the “cell adhesion activity (relative cell adhesion rate)” value in the data set on 3T3 cells [1] was “very strong cell adhesion activity”. Further, the cytotoxicity result in the data set with 3T3 cells [2] is “No obvious cytotoxicity”. As for P[Hyp]GP[Hyp]GP[Hyp]GFRGPAGPNGIPGP[Hyp]GP[Hyp]GP[Hyp]G [host-guest peptide C3Pa, (Pro-Hyp-Gly)3-FRGPAGPNGIPG-(Pro-Hyp-Gly)3], in “crystal structure”, the “stoichiometry N” value came to 3.

Usually stoichiometry N stands for the number of molecules, sites or subunits per partner or assembly.

The values above are taken from PMC7092849 (Biochemical and Biophysical Research Communications, 2018).
